Experimental findings from ChEMBL document CHEMBL3407498, “Design, synthesis and 3D-QSAR studies of novel 1,4-dihydropyridines as TGFβ/Smad inhibitors” (Eur J Med Chem, 2015) are described below.

One test relates to HEK293. Put plainly: Inhibition of TGFbeta/Smad in TGFbeta-2/activin A-stimulated HEK293 cells preincubated at 2.5 uM for 2 hrs before stimulation measured after 20 to 22 hrs by firefly/renilla luciferase reporter assay. It counts as cell-based. The note with it: Homo sapiens. The essentials:
(§1)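 HEK293T cells co-transfected with SBE-4 firefly luciferase and TK-driven renilla luciferase plasmids, replated after 12-14 h, rested 2 h, then given compound, DMSO and TGFβ-2 or Activin A (10 ng/mL). Firefly and renilla signals read after 20-22 h by dual luciferase kit. Triplicate wells; data normalized to DMSO (0% inhibition), mean ± SD of 2-4 independent experiments.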

The nature of test [1]: Inhibition of TGFbeta/Smad in TGFbeta-2/activin A-stimulated HEK293 cells preincubated for 2 hrs before stimulation measured after 20 to 22 hrs by firefly/renilla luciferase reporter assay. It counts as cell-based. The note with it: Homo sapiens. The essentials: as §1
In general terms: In a reporter assay the amount or activity of a reporter protein is the signal.

For orientation: inhibition means how much of the control response was suppressed. Lower therefore signals a response near the control. For the compound `CCOC(=O)C1=C(C)NC2=C(C(=O)CC(C)(C)C2)C1c1cc(OC)c(OC)c(OC)c1` (stereo not drawn), the inhibition with HEK293 amounted to 5%. The IC50 is the midpoint of a concentration-inhibition curve. The low end stands for greater potency in that assay, the high end for weaker potency in that assay. The compound `CCCNCC1=C(C(=O)OCC)C(c2ccc(-c3ccccc3)cc2)C2=C(CC(C)(C)CC2=O)N1` (stereo not drawn) registered an inhibition in the test on HEK293 of 57%. The compound also displayed a half-inhibitory concentration (IC50) in test [1] of 1.6 µM. The compound `CCOC(=O)C1=C(C)NC2=C(C(=O)CC(C)(C)C2)C1c1ccc(-c2ccc(F)cc2)cc1` (stereo not drawn) came in with an inhibition in the test on HEK293 of 74%. In addition, in test [1], the IC50 came to 1.23 µM. In the case of `CCOC(=O)C1=C(C)NC2=C(C(=O)CC(C)(C)C2)C1c1ccc(O)c(OC)c1` (stereo not drawn), the inhibition with HEK293 stood at 8%. On to `CC1=C(C(=O)NCc2ccccc2)C(c2ccc(-c3ccccc3)cc2)C2=C(CC(C)(C)CC2=O)N1` (stereo not drawn), for which the inhibition in the test on HEK293 stood at 32%. The compound further yielded an IC50 in test [1] of 5.19 µM. Consider `CC1(C)CC(=O)C2=C(C1)NC1=C(C(=O)NC1)C2c1ccc(-c2ccccc2)cc1` (stereo not drawn), for which the inhibition in the test on HEK293 was found to be 28%. On the same count and under the same terms, the figure for `CCOC(=O)C1=C(C(=O)O)NC2=C(C(=O)CC(C)(C)C2)C1c1ccc(-c2ccccc2)cc1` (stereo not drawn) is 0%; for `CCOCCOC(=O)C1=C(C)NC(C)=C(C(=O)OCCOCC)C1c1ccccc1OC(F)(F)F` it is 4%. On the same count and under the same terms, to `COC(=O)C1=C(C(=O)O)NC2=C(C(=O)CC(C)(C)C2)C1c1ccc(-c2ccccc2)cc1` (stereo not drawn) belongs 4%. In the test on HEK293, `CCNCC1=C(C(=O)OCC)C(c2ccc(-c3ccccc3)cc2)C2=C(CC(C)(C)CC2=O)N1` (stereo not drawn) returned an inhibition of 64%. Further, the concentration for half-maximal inhibition (IC50) in test [1] came out at 3.44 µM.

The compound `CCOC(=O)C1=C(COC)NC2=C(C(=O)CC(C)(C)C2)C1c1ccc(-c2ccccc2)cc1` (stereo not drawn) returned an inhibition in the test on HEK293 of 78%. In addition, it took 1.89 µM to reach half-maximal inhibition in test [1] (IC50). Consider `CC1=C(C(=O)OC(C)(C)C)C(c2ccc(-c3ccccc3)cc2)C2=C(CC(C)(C)CC2=O)N1` (stereo not drawn), for which, in the test on HEK293, the inhibition was determined as 84%. For the same compound, half-maximal inhibition in test [1] (IC50) was put at 0.67 µM. In the test with HEK293, `CCNC(=O)C1=C(C)NC2=C(C(=O)CC(C)(C)C2)C1c1ccc(-c2ccccc2)cc1` (stereo not drawn) returned an inhibition of 31%.

In the test with HEK293, `CCOC(=O)C1=C(C)NC2=C(C(=O)CC(C)(C)C2)C1c1ccccc1OC(F)(F)F` (stereo not drawn) yielded an inhibition of 9%. Consider `CCCOCCOC(=O)C1=C(C)NC2=C(C(=O)CC(C)(C)C2)C1c1ccc(-c2ccccc2)cc1` (stereo not drawn), for which, in the test with HEK293, the inhibition was determined as 0%.

Compound `CCC(=O)C1=C(CC)NC2=C(C(=O)CC(C)(C)C2)C1c1ccc(-c2ccccc2)cc1` (stereo not drawn) came in with an inhibition in the test with HEK293 of 62%. The IC50 in test [1] was determined as 1.63 µM. The compound `CCOC(=O)C1=C(C)NC2=C(C(=O)NCC2)C1c1ccc(-c2ccccc2)cc1` (stereo not drawn) registered an inhibition in the test on HEK293 of 21%. In the case of `CCOC(=O)C1=C(C)NC2=C(C(=O)CC(C)(C)C2)C1c1ccc(-c2ccc(O)cc2)cc1` (stereo not drawn), in the test with HEK293, the inhibition came out at 74%. Further, the IC50 in test [1] was 0.73 µM.

Compound `CCOC(=O)C1=C(C)NC2=C(C(=O)CC(C)(C)C2)C1c1ccc(-c2ccc(N(C)C)cc2)cc1` (stereo not drawn) returned an inhibition in the test with HEK293 of 95%. In test [1], the IC50 stood at 0.33 µM.

For the compound `CC1(C)CC(=O)C2=C(C1)NC1=C(C(=O)CC(C)(C)C1)C2c1ccccc1`, the inhibition in the test with HEK293 amounted to 21%.

Take `CC1=C(C#N)C(c2ccc(-c3ccccc3)cc2)C2=C(CC(C)(C)CC2=O)N1` (stereo not drawn): in the test with HEK293, the inhibition is 44%. In addition, half-maximal inhibition in test [1] (IC50) required 2.95 µM. In the test with HEK293, `CCCOC(=O)C1=C(C)NC2=C(C(=O)CC(C)(C)C2)C1c1ccc(-c2ccccc2)cc1` (stereo not drawn) came in with an inhibition of 93%. The same compound returned an IC50 in test [1] of 0.49 µM.

`CCOC(=O)C1=C(N)NC2=C(C(=O)CC(C)(C)C2)C1c1ccc(-c2ccccc2)cc1` (stereo not drawn) yielded an inhibition with HEK293 of 61%. 1.33 µM corresponded to half-maximal inhibition in test [1] (IC50). Take `CCOC(=O)C1=C(C)NC2=C(C(=O)CC(C)(C)C2)C1c1ccc(-c2ccc(OC)cc2)cc1` (stereo not drawn): the inhibition in the test on HEK293 was 93%. In test [1], this compound yielded an IC50 of 0.42 µM. Compound `CCOC(=O)C1=C(C)NC2=C(C(=O)CC(C)(C)C2)C1c1ccc(-c2ccncc2)cc1` (stereo not drawn) came in with an inhibition with HEK293 of 27%. In test [1], this compound gave an IC50 of 6.14 µM. `CC1(C)CC(=O)C2=C(C1)NC1=C(C(=O)N(Cc3ccccc3)C1)C2c1ccc(-c2ccccc2)cc1` (stereo not drawn) returned an inhibition in the test on HEK293 of 82%. In test [1], the IC50 amounted to 0.87 µM. Consider `CCN(CC)CCN1C2=C(C(=O)CC(C)(C)C2)C(c2ccccc2)C2=C1CC(C)(C)CC2=O`, for which the inhibition with HEK293 was 12%.

On to `CCOC(=O)C1=C(C(=O)OCC)C(c2ccc(-c3ccccc3)cc2)C2=C(CC(C)(C)CC2=O)N1` (stereo not drawn), for which the inhibition in the test on HEK293 amounted to 56%. In test [1], this compound displayed a half-inhibitory concentration (IC50) of 1.8 µM. For `CCOC(=O)C1=C(C)NC2=C(C(=O)CC(C)(C)C2)C1c1ccc(-c2ccc(C#N)cc2)cc1` (stereo not drawn), the inhibition with HEK293 turned out to be 52%. Besides, 1.79 µM corresponded to half-maximal inhibition in test [1] (IC50). The matching figures for `CCOC(=O)C1=C(C)NC2=C(C(=O)CC(C)(C)C2)C1c1ccc(-c2ccc(OC(F)(F)F)cc2)cc1` (stereo not drawn): 95% and 0.48 µM. In the test with HEK293, `CCCC(=O)C1=C(C)NC2=C(C(=O)CC(C)(C)C2)C1c1ccc(-c2ccccc2)cc1` (stereo not drawn) showed an inhibition of 84%. For the same compound, the IC50 in test [1] was 0.5 µM. `CCOC(=O)C1=C(C)NC2=C(C(=O)CC(C)(C)C2)C1c1ccc(-c2ccc(C(F)(F)F)cc2)cc1` (stereo not drawn) gave an inhibition in the test on HEK293 of 88%. In addition, in test [1], the half-maximal inhibitory concentration (IC50) was found to be 0.97 µM. `C=CCOC(=O)C1=C(C)NC2=C(C(=O)CC(C)(C)C2)C1c1ccc(-c2ccccc2)cc1` (stereo not drawn) returned an inhibition in the test on HEK293 of 91%. In addition, in test [1], the midpoint of inhibition, the IC50, lay at 0.62 µM.

Turning to `CC1=C(C(=O)OC2CCCC2)C(c2ccc(-c3ccccc3)cc2)C2=C(CC(C)(C)CC2=O)N1` (stereo not drawn), in the test with HEK293, the inhibition was 77%. It took 1.11 µM to reach half-maximal inhibition in test [1] (IC50). `CCOC(=O)C1=C(C)NC2=C(C(=O)CC(C)(C)C2)C1c1ccc(-c2ccc(C)cc2)cc1` (stereo not drawn) displayed an inhibition in the test on HEK293 of 94%. Also, in test [1], half-maximal inhibition (IC50) was put at 0.35 µM. For the compound `CCOC(=O)C1=C(C)NC2=C(C(=O)CC(C)(C)C2)C1c1ccccc1` (stereo not drawn), the inhibition in the test with HEK293 is 2%.

As for `CCOC(=O)C1=C(C)NC2=C(C(=O)CC(C)(C)C2)C1c1ccc(C(C)(C)C)cc1` (stereo not drawn), the inhibition in the test with HEK293 was determined as 90%. Take `CC1(C)CC(=O)C2=C(C1)NC1=C(C(=O)c3ccccc31)C2c1ccccc1` (stereo not drawn): the inhibition in the test on HEK293 came out at 11%. The compound `C#Cc1ccc(C2C(C(=O)OCC)=C(C)NC3=C2C(=O)CC(C)(C)C3)cc1` (stereo not drawn) came in with an inhibition in the test with HEK293 of 59%. Besides, the IC50 in test [1] came to 1.71 µM. Compound `CCOC(=O)C1=C(C)NC2=C(C(=O)CC(C)(C)C2)C1c1ccc(-c2ccc(S(C)(=O)=O)cc2)cc1` (stereo not drawn) displayed an inhibition with HEK293 of 44%. For the same compound, the 50% inhibitory concentration (IC50) in test [1] was found to be 2.76 µM.

On to `CCOC(=O)C1=C(C)NC2=C(C(=O)CC(C)(C)C2)C1c1ccc(-c2ccccc2)cc1` (stereo not drawn), for which the inhibition with HEK293 worked out at 83%. The same compound returned an IC50 in test [1] of 0.85 µM. With `CCOC(=O)C1=C(N)NC2=C(C(=O)CC(C)(C)C2)C1c1ccc(C(C)(C)C)cc1` (stereo not drawn), in the test with HEK293, the inhibition was 89%. Besides, the IC50 in test [1] is 0.51 µM. The compound `CCN1CC2=C(C1=O)C(c1ccc(-c3ccccc3)cc1)C1=C(CC(C)(C)CC1=O)N2` (stereo not drawn) had an inhibition in the test with HEK293 of 25%. The compound also displayed a concentration for half-maximal inhibition (IC50) in test [1] of 5.03 µM. On to `CCOC(=O)C1=C(C)NC2=C(C(=O)CC(C)(C)C2)C1c1ccc(-c2ccc(Cl)cc2)cc1` (stereo not drawn), for which the inhibition in the test on HEK293 was 91%. In test [1], this compound came in with an IC50 of 0.76 µM. In the case of `CCCCCCCCCCCCOC(=O)C1=C(C)NC2=C(C(=O)CC(C)(C)C2)C1c1ccc(-c2ccccc2)cc1` (stereo not drawn), in the test on HEK293, the inhibition turned out to be 0%. `CCCCC(=O)C1=C(C)NC2=C(C(=O)CC(C)(C)C2)C1c1ccc(-c2ccccc2)cc1` (stereo not drawn) registered an inhibition in the test on HEK293 of 80%. The compound also had an IC50 in test [1] of 0.56 µM. The matching figures for `CC1(C)CC(=O)C2=C(C1)NC1=C(C(=O)c3ccccc31)C2c1ccc(-c2ccccc2)cc1` (stereo not drawn): 70% and 1.26 µM.

In turn, `CC1=C(C(=O)OCC(C)C)C(c2ccc(-c3ccccc3)cc2)C2=C(CC(C)(C)CC2=O)N1` (stereo not drawn) showed an IC50 in test [1] of 0.42 µM.

Consider `COC(=O)C1=C(C)NC2=C(C(=O)CC(C)C2)C1c1ccc(-c2ccccc2)cc1` (stereo not drawn), for which, in the test on HEK293, the inhibition is 21%. Consider `CCOC(=O)C1=C(C)NC2=C(C(=O)CC(C)(C)C2)C1c1ccc(-c2ccc(Br)cc2)cc1` (stereo not drawn), for which, in the test on HEK293, the inhibition turned out to be 94%. This compound displayed an IC50 in test [1] of 0.46 µM.

Consider `CC1=C(C(=O)OC(C)C)C(c2ccc(-c3ccccc3)cc2)C2=C(CC(C)(C)CC2=O)N1` (stereo not drawn), for which the inhibition in the test with HEK293 is 85%. Also, it took 0.66 µM to reach half-maximal inhibition in test [1] (IC50). The matching figures for `COC(=O)C1=C(C(=O)OC)C(c2ccc(-c3ccccc3)cc2)C2=C(CC(C)(C)CC2=O)N1` (stereo not drawn): 46% and 2.01 µM.

In the test on HEK293, `CC1(C)CC(=O)C2=C(C1)NC1=C(C(=O)OC1)C2c1ccc(-c2ccccc2)cc1` (stereo not drawn) returned an inhibition of 37%. This compound also came in with an IC50 in test [1] of 4.3 µM.
